Here are results for three molecules from article PMC9449982 (Molecular Pharmaceutics, 2022).

For series [1] the following is noted: cited from earlier work; for glass transition temperature (Tg) / Tg, dry: dry.
Series [2] is described as follows: Particle size determination by dynamic light scattering. Type of series: physicochemical.
Series [3] can be described thus: Amorphous solubility determination, ultracentrifugation. The conditions noted are these: phosphate buffer with HPMCAS, pH 6.5, aqueous buffer, kinetic from dmso stock. Type of series: physicochemical. The method, boiled down:
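Test compound DMSO stock added to 50 mM pH 6.5 sodium phosphate buffer with 100 μg/mL predissolved HPMCAS, keeping organic solvent below 2% (v/v). Mixture stirred 15 min to form amorphous aggregates, then spun at 35,000 rpm for 30 min. Supernatant diluted 1:1 in mobile phase and quantified by isocratic C18 HPLC at 210 nm. At least triplicate.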

The conditions of series [4]: cited from earlier work.
The nature of series [5]: Flux measurements, Franz diffusion cells. In kind it is in vitro ADME.
A short description of series [6]: Wet glass transition temperature. In kind it is physicochemical. The settings on record: amorphous drug equilibrated at 97% relative humidity 48 h; DSC onset. The method, boiled down:
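Amorphous test compound powder was freshly prepared and vacuum-dried overnight at room temperature. Then 5–10 mg in open hermetic pans was held at 97% relative humidity (saturated potassium sulfate) for 48 h. Pans sealed; DSC run 0 to 90 °C at 10 °C/min. Onset glass transition taken as wet Tg. Triplicate.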

Converted amounts (≈) assume the structure as drawn. “And” between values parts separate entries of the source, which are not always exact repeats. Equal values may be shown once. Read-outs that look alike come from different tables or passages of the source.

`COC(=O)N[C@H](C(=O)N[C@@H](Cc1ccccc1)[C@@H](O)CN(Cc1ccc(-c2ccccn2)cc1)NC(=O)[C@@H](NC(=O)OC)C(C)(C)C)C(C)(C)C` [atazanavir]: in series [1], the “glass transition temperature (Tg)” value is 104 °C. In series [1] (water saturated amorphous precipitates), the “Tg, wet” value was 51 °C. Also, the Z-average in series [2] (particles from stock 5 mg/mL, 1000 rpm, 37 °C) is 193 ± 4 nm; in series [2] (particles from stock 20 mg/mL, 1000 rpm, 37 °C) it was 460 ± 23 nm. Besides, the “diffusion coefficient Dp” value is listed as 3.43 ± 0.07 ×10^–8 cm^2/s in series [2] (particles from stock 5 mg/mL, 1000 rpm, 37 °C (193 nm), listed as ATZ) and 1.44 ± 0.07 ×10^–8 cm^2/s in series [2] (particles from stock 20 mg/mL, 1000 rpm, 37 °C (460 nm), listed as ATZ). The solubility at 15 min in series [3] was 37.7 ± 3.2 µg/mL (≈ 53.5 µM). Moreover, the pKa in series [4] (basic) was 4.52,[45] basic. In addition, the transmembrane flux is given as 0.023 ± 0.003 μg/(min·cm^2) in series [5] (donor ∼20 μg/mL, 150 rpm, no BSA, 37 °C); 0.030 ± 0.003 μg/(min·cm^2) in series [5] (donor ∼20 μg/mL, 300 rpm, no BSA, 37 °C); 0.041 ± 0.005 μg/(min·cm^2) in series [5] (donor ∼20 μg/mL, 500 rpm, no BSA, 37 °C); 0.048 ± 0.012 μg/(min·cm^2) in series [5] (donor ∼40 μg/mL (amorphous solubility), 300 rpm, no BSA, 37 °C); 0.070 ± 0.008 μg/(min·cm^2) in series [5] (donor ∼40 μg/mL, 500 rpm, no BSA, 37 °C); 0.072 ± 0.019 μg/(min·cm^2) in series [5] (donor ∼40 μg/mL, 1000 rpm, no BSA, 37 °C). Moreover, in series [5] (stirring rates equal to or higher than 300 rpm, no BSA), the “donor concentration at which a flux plateau was observed” value was “about 150 μg/mL”.

For the molecule `Clc1ccccc1C(c1ccccc1)(c1ccccc1)n1ccnc1` [clotrimazole], in series [1], the “Tg, dry” value is 28,[45] NA ^a °C and the “glass transition temperature (Tg)” value was 28 °C. In series [3], this molecule came in with a solubility at 15 min of 7.7 ± 0.3 µg/mL (≈ 22.3 µM). Further, in series [4] (basic), the pKa is 5.89,[45] basic. In addition, in series [5] (150 rpm, 37 °C, 3% BSA), the “bulk concentration at which a flux plateau was observed” value was “around 150 μg/mL”.

As to `Cc1cccc(C)c1OCC(=O)N[C@@H](Cc1ccccc1)[C@@H](O)C[C@H](Cc1ccccc1)NC(=O)[C@H](C(C)C)N1CCCNC1=O` [lopinavir], the “Tg, dry” value in series [1] was 69 °C. The “glass transition temperature (Tg)” value in series [1] was 69 °C. The Z-average stood at 254 ± 3 nm in series [2] (particles from stock 5 mg/mL, 1000 rpm, 25 °C); 454 ± 10 nm in series [2] (particles from stock 12 mg/mL, 300 rpm, 25 °C); 839 ± 15 nm in series [2] (particles from stock 20 mg/mL, 300 rpm, 25 °C). In addition, the “diffusion coefficient Dp” value in series [2] (particles from stock 5 mg/mL, 1000 rpm, 25 °C (254 nm), listed as LPV) is 1.94 ± 0.00 ×10^–8 cm^2/s; in series [2] (particles from stock 12 mg/mL, 300 rpm, 25 °C (454 nm), listed as LPV) it was 1.09 ± 0.00 ×10^–8 cm^2/s; in series [2] (particles from stock 20 mg/mL, 300 rpm, 25 °C (839 nm), listed as LPV), 0.59 ± 0.01 ×10^–8 cm^2/s. Besides, the concentration in solution in series [3] (solubility at 15 min) came to 19.3 ± 2 µg/mL (≈ 30.7 µM). For the same molecule, the pKa result in series [4] (no reference printed) is given as “not dissociated at physiological pHs”; in series [4] (no reference printed, listed as Lopinavir), “not expected to dissociate within physiological pH ranges”. Moreover, the “Tg, wet” value in series [6] was 42 °C and 42.2 ± 1.8 °C.

As usually defined, the solubility is the concentration that dissolves in the medium under given conditions.
